Hits are enriched below; roughly 2.2% of the tested compounds scored in any of these assays.
BaF3 parental: parental Ba/F3 viability inhibition as JAK2V617F counter-screen | CellTiter-Glo ATP luminescence | inhibition, % at 5.6 µM | hit rate 1.1% among 220,000 | AID 1486;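 active = inhibition above a per-campaign cutoff, the mean inhibition of all tested compounds plus 3 SD, cut at about 27% in these data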;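 note: 0% = DMSO wells and 100% = JAK Inhibitor I control wells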
bCat nuc transl: alters nuclear translocation of beta-catenin in HeLa cells; immunofluorescence imaging; nuclear translocation activity, % at 5 µM; hit rate 0.3% among 190,000; AID 1665;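 active = nuclear translocation activity above 50% at 5 µM, with a well cell count of 50 or more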;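 note: per-cell ratio of nuclear to cytoplasmic median beta-catenin stain intensity; plate controls were DMSO negative control for no effect and GSK-3 inhibitor IX positive control for full effect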
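Signal – beta-catenin immunofluorescence imaging with DAPI · Test system – human HeLa cell line · Dosing – 5 µM primary single dose, 0.1% DMSO, 0.02–20 µM confirmation series · Measure – % activation, nuclear-to-cytoplasmic median beta-catenin signal ratio per cell · Incubation – 24 h compound exposure at 37°C, 5% CO2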
APP transl inh: APP translation inhibition; SH-SY5Y APP 5'UTR-luciferase reporter, luminescence; inhibition, % at 2 µM; hit rate 0.82% among 190,000; AID 1285;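 active = inhibition above a set limit, derived from the sample mean plus 3 SD, cut at about 45% in these data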
Ba/F3 V617F tox: reduce viability of Ba/F3 cells dependent on JAK2V617F; Ba/F3 EpoR-JAK2V617F viability, ATP luminescence; inhibition, % at 5.6 µM; hit rate 1.1% among 220,000; AID 1446;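 active = inhibition above the campaign mean plus 3 SD over all tested compounds, cut at about 24% in these data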;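 note: cytokine-independent growth of Ba/F3 cells driven by EpoR plus mutant JAK2; 0% = DMSO-treated cells and 100% = JAK inhibitor I control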
MT stabilizer: microtubule stabilization, imaging screen; HeLa tubulin immunostaining HCS, 24 h; share of cells brighter than vehicle mean+2SD; % tubulin-high responders, % at 10 µM; hit rate 0.83% among 200,000;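 active = plate Z-score above 3 for both tubulin-high and condensed-nucleus cell shares, with cell loss under 80%, at 10 µM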;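 note: anti alpha tubulin signal scored within the nucleus-defined area of each cell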
IEC-6 tox: IEC-6 cytotoxicity, counter-screen for KLF5 inhibitors | hit rate 0.78% among 290,000 | luminescence viability | inhibition, % at 5 µM;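 note: 0% = plate median of test compound wells and 100% = cytotoxic reference compound wells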
IEC-6 cytotox cf: IEC-6 cytotoxicity, confirmation assay. shares compounds with IEC-6 tox. IEC-6 rat intestinal epithelial viability, luminescence. inhibition, % at 5 µM. hit rate 63% among 1,900. AID 1907;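 note: 0% = vehicle and 100% = reference cytotoxic drug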
* marks the source's active call; other numbers are inactive results; · = no result given. Cut-off read from the data, not from the text of the source, unless noted: active = inhibition above about 22%; inactive = the rest.

SMILES	BaF3 parental	bCat nuc transl	APP transl inh	Ba/F3 V617F tox	MT stabilizer	IEC-6 tox	IEC-6 cytotox cf
O=C1CCCC(=O)C1CS(=O)(=O)c1ccccc1	-1.9	-0.2	-7.0	-0.6	1.6	2.1	·
COc1cc2c(c(OC)c1OC)C(=O)CC2	-1.9	-0.4	·	-1.4	·	1.8	·
CCCC(=O)Nc1nc2ccc(NC(=O)c3ccccc3F)cc2s1	80.5*	6.4	75.8*	82.0*	34.1*	75.4*	55.4*
CCOc1ccc2nc(NC(=O)C34CC5CC(CC(NC(C)=O)(C5)C3)C4)sc2c1	·	·	·	·	·	0.5	·
CCCCOc1ccccc1C1NC(=O)CCC1[N+](=O)[O-] (centres undefined)	·	·	·	·	·	-1.6	·
O=C(Nc1cccc2ccccc12)c1ccc([N+](=O)[O-])o1	·	·	·	·	·	95.7*	22.1*
Cc1cc(C)cc(OCCn2nnc3ccccc32)c1	·	·	·	·	·	-3.0	·
COc1ccc(CCN(C)c2ncnc3sccc23)cc1OC	0.6	-1.0	1.9	4.7	9.6	-0.8	·
O=S(=O)(Nc1cc(Sc2ncn[nH]2)c(O)c2ccccc12)c1ccccc1	99.4*	0.1	75.8*	95.1*	4.9	85.1*	-4.3
Cn1c(=O)c2sccc2n2c(CCCC(=O)NCc3ccco3)nnc12	·	·	·	·	·	-7.6	·
Cc1cccc(NC(=O)c2ccc([N+](=O)[O-])o2)c1C	-7.8	-0.8	5.4	4.6	5.0	34.0*	23.0*
CCCC(=O)NC(c1ccc(C)cc1)c1ccc2cccnc2c1O (centres undefined)	·	·	·	·	·	55.4*	82.8*
O=C(NNC(=O)C12CC3CC(CC(C3)C1)C2)c1ccccn1	-1.6	1.4	·	-4.0	·	22.1*	38.9*
COc1ccc(S(=O)(=O)/N=C2\C=C(Nc3ccc(O)cc3)C(=O)c3ccccc32)cc1	·	·	·	·	·	101.1*	99.7*
O=C(N/N=C/C(Br)=C/c1ccccc1)c1n[nH]c2c1CCC2	91.7*	160.7*	·	92.0*	19.6	94.0*	2.8
CN(C)c1nc(=NCc2ccco2)ss1	7.6	0.1	·	12.4	·	97.3*	30.5*
CCNC(=S)NNC(=O)c1cc(-c2cccc(OC)c2)nc2ccccc12	5.6	-1.4	18.5	-1.0	2.1	-0.6	·
Cc1ccc(C(=O)N/N=C/c2cc(Br)ccc2O)cn1	·	·	·	·	·	83.6*	12.9
CS(=O)(=O)N1CCN(c2ccc(NC(=O)c3ccc([N+](=O)[O-])o3)cc2)CC1	-7.4	11.6	65.6*	5.8	4.0	24.6*	56.3*
O=C(c1ccccc1)c1ccc(-n2ccnc2)c([N+](=O)[O-])c1	·	·	·	·	·	1.1	·
CSc1ncc(Cl)c(C(=O)Nc2cccc3ccccc23)n1	1.6	-0.7	-7.9	-1.4	2.8	3.6	·
CCOC(=O)c1c(C)[nH]c(C(=O)N/N=C/c2ccc(OC)c(OC)c2)c1C	·	·	·	·	·	61.8*	48.9*
Clc1ccc2nc(COc3ccccc3)[nH]c2c1	·	·	·	·	·	27.4*	11.8
O=[N+]([O-])c1cccc(NNS(=O)(=O)c2ccccc2F)c1	·	·	·	·	·	3.7	·
Cc1nn(C(C)C(=O)NCCCc2ccccc2)c(=O)c2nn(-c3ccccc3)c(C)c12 (centres undefined)	·	·	·	·	·	0.6	·
SMILES	BaF3 parental	bCat nuc transl	APP transl inh	Ba/F3 V617F tox	MT stabilizer	IEC-6 tox	IEC-6 cytotox cf
O=C(O)/C=C/c1ccc([N+](=O)[O-])o1	3.7	-0.1	18.0	-0.2	3.9	-7.5	·
COc1ccc(Cl)cc1NC(=O)CCN1C(=O)C2C3CCC(C3)C2C1=O (centres undefined)	·	·	·	·	·	1.4	·
CCOC(=O)c1[nH]c2c(c1C)C(=O)CC(c1ccc(OC)c(OC)c1)C2 (centres undefined)	1.6	-1.1	44.4	-2.2	3.6	2.7	·
COc1ccc(C(=O)N(C)c2c(C)n(C)n(-c3ccccc3)c2=O)cc1OC	9.9	-4.5	0.6	2.6	2.8	1.6	·
O=C(c1ccc([N+](=O)[O-])cc1)N1CCN(C2=NS(=O)(=O)c3ccccc32)CC1	·	·	·	·	·	-11.6	·
CC(C)c1ccc(/C=C(\NC(=O)c2ccccc2)C(=O)NCCCn2ccnc2)cc1	·	·	·	·	·	-4.3	·
c1ccc(CN2CCN(c3ncccn3)CC2)cc1	·	·	·	·	·	5.4	·
O=C(c1ccccc1)c1c2c(cc3sc4ccccc4[n+]13)-c1cccc3cccc-2c13	68.3*	24.1	-35.9	85.8*	3.7	39.1*	17.8
